pIC50: −log10 of the molar value. Converted amounts (≈) assume the structure as drawn. The source made the active and inactive calls. No cut-off for these calls is given here.
Legend:
[1] = test system: Fusarium oxysporum; test: Antifungal activity against Fusarium oxysporum Schlecht after 3 to 7 days by microbroth dilution method; type: functional, organism-based
How it was run: (§1)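 Microbroth dilution with fungal cultures at 10^4 mycelia fragments/mL. Test samples and ketoconazole were 1 mg/mL DMSO stocks. 180 μL culture plus 20 μL stock in the first well gave 100 μg/mL final, followed by serial dilution. Run in triplicate, incubated at 28 °C for 3−7 days, and MIC determined.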

[2] = test system: Rhizoctonia solani; test: Antifungal activity against Rhizoctonia solani after 3 to 7 days by microbroth dilution method; type: functional, organism-based; how it was run: as §1
[3] = test system: Alternaria sp. 'fragaria'; test: Antifungal activity against Alternaria fragaria after 3 to 7 days by microbroth dilution method; type: functional; how it was run: as §1
[4] = test system: Alternaria solani; test: Antifungal activity against Alternaria solani Sorauer after 3 to 7 days by microbroth dilution method; type: functional, organism-based; how it was run: as §1
[5] = test system: A549; test: Cytotoxicity against human A549 cells after 48 hrs by CCK8 assay; type: functional, cell-based; conditions: A549, 48 h
How it was run: (§2)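 Cells grown in DMEM with 10% FBS at 37 °C, 5% CO2. Seeded at 5000 cells/well and left 16 h, then exposed to a range of concentrations in growth medium for 48 h. Viability read by CCK-8 absorbance as percent of untreated control. IC50 taken from a sigmoidal curve; camptothecin was the positive control.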

[6] = organism: Homo sapiens; test: Cytotoxicity against human T1224 cells in patient-derived organoid model after 48 hrs by CCK8 assay; type: functional, cell-based
How it was run: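 Patient-derived HCC cells (50 000) were embedded in Matrigel, set 20 min at 37 °C, then grown 6–8 days in DMEM/F12 with B27, 0.01% BSA, 2 mM glutamine, penicillin/streptomycin, 10 ng/mL FGF basic, 50 ng/mL EGF and 50 ng/mL HGF to form organoids. Medium was changed every 2 days.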

[7] = Antifungal activity against Cercospora personata after 3 to 7 days by microbroth dilution method; type: functional; conditions: Nothopassalora personata
How it was run: (§3)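 Microbroth dilution with fungal inoculum at 10^4 mycelial fragments/mL. Stock solutions were 1 mg/mL in DMSO. 20 μL stock was added to 180 μL culture, giving a top final concentration of 100 μg/mL, then serially diluted, in triplicate. Plates were held at 28 °C for 3–7 days and read for MIC; ketoconazole was the positive control.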

[8] = test system: Botrytis cinerea; test: Antifungal activity against Botrytis cinerea Pers. after 3 to 7 days by microbroth dilution method; type: functional; how it was run: as §3
[9] = test system: Sclerotinia sclerotiorum; test: Antifungal activity against Sclerotinia sclerotiorum after 3 to 7 days by microbroth dilution method; type: functional; how it was run: as §3
[10] = test system: Huh-7; test: Cytotoxicity against human HuH7 cells after 48 hrs by CCK8 assay; type: functional, cell-based; conditions: Huh-7, 48 h; how it was run: as §2
[11] = test system: LN-229; test: Cytotoxicity against human LN229 cells after 48 hrs by CCK8 assay; type: functional, cell-based; conditions: LN-229, 48 h; how it was run: as §2
[12] = test system: Alternaria alternata; test: Antifungal activity against Alternaria alternata after 3 to 7 days by microbroth dilution method; type: functional; how it was run: as §3
[13] = Cytotoxicity against human MGC cells after 48 hrs by CCK8 assay; type: functional, cell-based; how it was run: as §2
[14] = test system: Staphylococcus aureus; test: Antibacterial activity against Methicillin-resistant Staphylococcus aureus after 3 to 7 days by broth dilution assay; type: functional
How it was run: (§4)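 Modified broth dilution with bacterial suspensions at 10^6 CFU/mL. Test and ciprofloxacin control stocks were 1 mg/mL in DMSO. Serial dilution and MIC read-out followed the antifungal microdilution procedure.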

[15] = test system: Bacillus cereus; test: Antibacterial activity against Bacillus cereus after 3 to 7 days by broth dilution assay; type: functional
[16] = test system: LoVo; test: Cytotoxicity against human LoVo cells after 48 hrs by CCK8 assay; type: functional, cell-based
How it was run: (§5)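 Cultured in DMEM with 10% FBS at 37 °C under 5% CO2. After a 16 h attachment, cells were treated with varying concentrations for 48 h. CCK-8 absorbance was expressed as percent of control and IC50 derived by sigmoidal curve fitting; camptothecin was the positive control.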

[17] = test system: Verticillium dahliae; test: Antifungal activity against Verticillium dahliae Kleb after 3 to 7 days by microbroth dilution method; type: functional; how it was run: as §3
[18] = test system: MDA-MB-231; test: Cytotoxicity against human MDA231 cells after 48 hrs by CCK8 assay; type: functional, cell-based; conditions: MDA-MB-231, 48 h
How it was run: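 MDA231 cells kept in DMEM with 10% FBS at 37 °C, 5% CO2. Seeded at 10 000 cells/well and settled 16 h, then given graded concentrations for 48 h. Viability measured by CCK-8 absorbance relative to control cells, with IC50 from a sigmoidal fit; camptothecin served as the positive control.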

[19] = test system: Corynespora cassiicola; test: Antifungal activity against Corynespora cassiicola after 3 to 7 days by microbroth dilution method; type: functional; how it was run: as §3
[20] = test system: MHCC97H; test: Cytotoxicity against human MHCC97H cells after 48 hrs by CCK8 assay; type: functional, cell-based; how it was run: as §5
[21] = test system: Bacillus subtilis; test: Antibacterial activity against Bacillus subtilis after 3 to 7 days by broth dilution assay; type: functional
[22] = test system: Salmonella paratyphi; test: Antibacterial activity against Bacterium paratyphosum after 3 to 7 days by broth dilution assay; type: functional, Salmonella enterica subsp. enterica serovar Paratyphi A; conditions: Salmonella enterica; how it was run: as §4
[23] = test system: Klebsiella aerogenes; test: Antibacterial activity against Enterobacter aerogenes after 3 to 7 days by broth dilution assay; type: functional
[24] = test system: Micrococcus luteus; test: Antibacterial activity against Micrococcus lysodeikticus after 3 to 7 days by broth dilution assay; type: functional

Compound	Activity [1]	Activity [2]	MIC [3] [µg/mL]	Activity [4]	MIC [14] [µg/mL]	further results
CC(C)=C[C@H]1O[C@H]2[C@H]3O[C@@]34[C@H](CC[C@@]3(C)[C@@]4(O)CC[C@H]4Cc5c([nH]c6cccc(C[C@H](O)C(C)(C)Cl)c56)[C@@]43C)O[C@@H]2C(C)(C)O1	Active	Active	6.25 to 50 (≈ 9.76 to 78.1 µM)	Active	–	–
CC(C)(O)[C@@H](O)Cc1cccc2[nH]c3c(c12)C[C@@H]1CC[C@@]2(O)[C@@]45O[C@@H]4[C@@H]4O[C@H]([C@H]6OC6(C)C)OC(C)(C)[C@H]4O[C@H]5CC[C@]2(C)[C@@]31C	Active	Active	6.25 to 50 (≈ 9.8 to 78.4 µM)	Active	–	–
CC(C)=CCc1cccc2[nH]c3c(c12)C[C@@H]1CC[C@@]2(O)[C@@]45O[C@@H]4[C@H](O)[C@@H](C(C)(C)O)O[C@H]5CC[C@]2(C)[C@@]31C	Active	Active	6.25 to 50 (≈ 12 to 95.8 µM)	Active	12.5 (≈ 24 µM)	pIC50 [5]: 4.42 to 4.79; Activity [6]: Active; MIC [7]: 6.25 to 25 µg/mL (≈ 12 to 47.9 µM); MIC [8]: 6.25 to 25 µg/mL (≈ 12 to 47.9 µM); MIC [9]: 6.25 to 25 µg/mL (≈ 12 to 47.9 µM); pIC50 [10]: 4.42 to 4.79; pIC50 [11]: 4.42 to 4.79; MIC [12]: 6.25 to 25 µg/mL (≈ 12 to 47.9 µM); pIC50 [13]: 4.42 to 4.79; MIC [15]: 25 µg/mL (≈ 47.9 µM); pIC50 [16]: 4.42 to 4.79; MIC [17]: 6.25 to 25 µg/mL (≈ 12 to 47.9 µM); pIC50 [18]: 4.42 to 4.79; MIC [19]: 6.25 to 25 µg/mL (≈ 12 to 47.9 µM); pIC50 [20]: 4.42 to 4.79
CC(C)=CCc1cccc2[nH]c3c(c12)C[C@@H]1CC[C@]2(O)[C@](C)(CCC(=O)[C@@]24O[C@@H]4[C@@H]2O[C@H](C=C(C)C)OC(C)(C)[C@@H]2O)[C@@]31C	Active	Active	–	Active	12.5 to 25 (≈ 20.7 to 41.4 µM)	MIC [21]: 12.5 to 25 µg/mL (≈ 20.7 to 41.4 µM); MIC [22]: 12.5 to 25 µg/mL (≈ 20.7 to 41.4 µM); MIC [15]: 12.5 to 25 µg/mL (≈ 20.7 to 41.4 µM); MIC [23]: 12.5 to 25 µg/mL (≈ 20.7 to 41.4 µM); MIC [24]: 12.5 to 25 µg/mL (≈ 20.7 to 41.4 µM)
CC(C)(O)[C@H]1O[C@H]2CC[C@@]3(C)[C@@](O)(CC[C@H]4Cc5c([nH]c6cc(C[C@H](O)C(C)(C)Cl)ccc56)[C@@]43C)[C@]23O[C@@H]3[C@@H]1O	Active	Active	6.25 to 50 (≈ 10.9 to 87.1 µM)	Active	–	–
CC(C)(O)[C@H]1O[C@H]2CC[C@@]3(C)[C@@](O)(CC[C@H]4Cc5c([nH]c6cccc(C[C@H](O)C(C)(C)Cl)c56)[C@@]43C)[C@]23O[C@@H]3[C@@H]1O	Active	Active	6.25 to 50 (≈ 10.9 to 87.1 µM)	Active	50 (≈ 87.1 µM)	–
CC(C)(Cl)[C@H](O)Cc1ccc2c3c([nH]c2c1)[C@@]1(C)[C@@H](CC[C@@]2(O)[C@@]45O[C@@H]4[C@@H]4O[C@H]([C@H]6OC6(C)C)OC(C)(C)[C@H]4O[C@H]5CC[C@@]21C)C3	Active	Active	6.25 to 50 (≈ 9.52 to 76.2 µM)	Active	–	–
O=C(O)c1cn(C2CC2)c2cc(N3CCNCC3)c(F)cc2c1=O [CIPROFLOXACIN]	–	–	–	–	1.56 (≈ 4.71 µM)	MIC [21]: 0.78 to 1.56 µg/mL (≈ 2.35 to 4.71 µM); MIC [22]: 0.78 to 1.56 µg/mL (≈ 2.35 to 4.71 µM); MIC [15]: 0.78 µg/mL (≈ 2.35 µM); MIC [23]: 0.78 to 1.56 µg/mL (≈ 2.35 to 4.71 µM); MIC [24]: 0.78 to 1.56 µg/mL (≈ 2.35 to 4.71 µM)
COC(C)(C)[C@@H](O)Cc1cccc2[nH]c3c(c12)C[C@@H]1CC[C@@]2(O)[C@@]45O[C@@H]4[C@H](O)[C@@H](C(C)(C)O)O[C@H]5CC[C@]2(C)[C@@]31C	Active	Active	6.25 to 50 (≈ 11 to 87.8 µM)	Active	–	–
CC(C)=C[C@H]1O[C@H]2[C@H]3O[C@@]34[C@H](CC[C@@]3(C)[C@@]4(O)CC[C@H]4Cc5c([nH]c6cccc(C[C@H](O)C(C)(C)O)c56)[C@@]43C)O[C@@H]2C(C)(C)O1	Active	Active	6.25 to 50 (≈ 10.1 to 80.4 µM)	Active	–	–
CC(=O)N1CCN(c2ccc(OCC3COC(Cn4ccnc4)(c4ccc(Cl)cc4Cl)O3)cc2)CC1 (configuration not stated) [KETOCONAZOLE]	–	–	0.78 (≈ 1.47 µM)	–	–	MIC [7]: 0.78 to 1.56 µg/mL (≈ 1.47 to 2.94 µM); MIC [8]: 0.78 to 1.56 µg/mL (≈ 1.47 to 2.94 µM); MIC [9]: 0.78 to 1.56 µg/mL (≈ 1.47 to 2.94 µM); MIC [12]: 0.78 to 1.56 µg/mL (≈ 1.47 to 2.94 µM); MIC [17]: 0.78 to 1.56 µg/mL (≈ 1.47 to 2.94 µM); MIC [19]: 0.78 to 1.56 µg/mL (≈ 1.47 to 2.94 µM)
CC(C)=C[C@H]1O[C@H]2[C@H]3O[C@@]34[C@H](CC[C@@]3(C)[C@@]4(O)CC[C@H]4Cc5c([nH]c6cc(C[C@H](O)C(C)(C)O)ccc56)[C@@]43C)O[C@@H]2C(C)(C)O1	Active	Active	6.25 to 50 (≈ 10.1 to 80.4 µM)	Active	–	–
CC[C@@]1(O)C(=O)OCc2c1cc1n(c2=O)Cc2cc3ccccc3nc2-1 [CAMPTOTHECIN]	–	–	–	–	–	pIC50 [5]: 7.50 to 9.49; pIC50 [10]: 7.50 to 9.49; pIC50 [11]: 7.50 to 9.49; pIC50 [13]: 7.50 to 9.49; pIC50 [16]: 7.50 to 9.49; pIC50 [18]: 7.50 to 9.49; pIC50 [20]: 7.50 to 9.49

Reference: ChEMBL document CHEMBL4330160, “Prenylated Indole Diterpene Alkaloids from a Mine-Soil-Derived Tolypocladium sp” (J Nat Prod, 2019)
